Reference: ChEMBL document CHEMBL4513216, “Probing the Open Global Health Chemical Diversity Library for Multistage-Active Starting Points for Next-Generation Antimalarials” (ACS Infect Dis, 2020)

Assay: Toxicity liver stage against HepG2, at 10uM
Type: cell-based
Set-up: test concentration 10 uM, cell line HepG2-A16-CD81EGFP
Details: human, HepG2-A16-CD81EGFP cells; read-out: INHIBITION
How it was run: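 Uninfected HepG2-A16-CD81EGFP cells, 3 × 10^3 per well, 1536-well, plated on prespotted compound at 10 μM final, parasite-free screening media added to match infected plates; puromycin 10 μM positive, DMSO 0.5% negative; run in parallel with 48 h PbLuc assay at 37 °C, 5% CO2; viability by CellTiter-Glo luminescence, normalized to controls.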

Compound | cytotoxicity at 10 µM [%]
CCNC(=O)N1C[C@@H]2OCC(=O)N(CC3CCCCC3)[C@@H]2C1 | -4.04
O=C(COc1coc(CN2CCCC2)cc1=O)Nc1cc(Cl)ccc1Cl | -1.71
CCn1nccc1C(=O)Nc1nc(C)c(C(C)=O)s1 | 1.28
CCOC(=O)CCC(=O)N1CC(c2nc(Cc3ccccc3)no2)C1 | -2.42
O=C(Cc1cccs1)N1CC(c2nc(-c3cnccn3)no2)C1 | -0.921
O=C(Cc1ccccc1Cl)Nc1cc(N2CCCC2)ncn1 | -2.46
CC(=O)N1CCN(c2cc(-n3cccc3)ncn2)CC1 | -2
O=C1CCC2(CCCN(C(=O)c3cccs3)C2)N1 (stereo not drawn) | 6.88
CN(C)CCN1C(=O)CCC12CCN(C(=O)CC1CC1)CC2 | 3.35
O=C(NCCN1CCOCC1)c1cc2c(s1)CCN2Cc1cccnc1 | -7.98
CC(C)NC(=O)N1CCCn2cnc(CN3CCCC3=O)c2C1 | 17.4
O=C(CCc1ccccc1)NCC1CCN(Cc2ccsc2)CC1 | 5.27
COc1ccc(F)cc1S(=O)(=O)NCC(c1cccn1C)N(C)C (stereo not drawn) | -20.7
O=S(=O)(Nc1cnn(C2CCOCC2)c1)c1ccc2c(c1)CCO2 | 5.42
CCCc1noc(C2CCCCN2C(=O)C2CCCC2)n1 (stereo not drawn) | -35.8
O=C(c1cc(-c2ccco2)cs1)N1CCCC1 | 11
CN1CCC(CCc2ccnc(Nc3cnccn3)c2)CC1 | -12.6
Cc1ncc(CN2CCc3nc4cc(C(C)(C)C)nn4c(O)c3C2)n1C | 8.62
Cn1cccc1C(=O)N1CCCCC1c1ccn2ccnc2n1 (stereo not drawn) | -28.2
COCc1nc(C2CCN(Cc3nccn3C)CC2)no1 | -14.2
CCn1cc(CN2C[C@@H]3CCCN3C[C@H]2CCSC)c(C)n1 | -15.3
COc1ccc(CN2CCc3c(nc(-c4ccccn4)[nH]c3=O)C2)cc1 | -15.9
COc1ccccc1CC(=O)N1CC[C@H](O)[C@]2(CCCO2)C1 | -6.75

Compound | cytotoxicity at 10 µM [%]
Cc1cnn(CCNCc2nccn2Cc2ccccc2)c1 | 5.91
CN(C(=O)OC(C)(C)C)C1CCN(C(=O)c2ccc(Cl)o2)C1 (stereo not drawn) | -42.5
Cc1cc(C)nc(NC2CCc3nc(C)nn3C2)n1 (stereo not drawn) | 14.3
CN(C)C(=O)CCNC(=O)Nc1sc2ccccc2c1Cl | 6.14
O=C(c1cc(C2CCCC2)no1)N1CC(O)C1 | -1.57
Cc1nn(C)c(C)c1C1CCCN1c1ncnc2c1CCC2 (stereo not drawn) | 13.1
CC(CNC(=O)NCc1ccco1)N1CCc2sccc2C1 (stereo not drawn) | -11.5
CNC(=O)N(C)CC1(c2ccc(Br)cc2)CC1 | -9.6
O=C1CCN(C(=O)NCCCc2ccc(Cl)cc2Cl)CCN1 | -2.37
CCOc1ccnc(N2CCCN(c3nc(CC)ns3)CC2)n1 | 1.19
CCCc1nc(C)c(C(=O)NCc2ccc(C)n2C)s1 | 16.5
CC(C)C(C(=O)NC1CCOCC1)n1cnc2cc(F)c(F)cc21 (stereo not drawn) | -2.75
COCCn1cc(C(=O)N2CCCC2c2ccncc2)c2ccccc21 (stereo not drawn) | 10.7
CC(C)(CNC(=O)Nc1nccs1)N1CCOCC1 | -9.47
CCNC(=O)CN1CCOC(c2ccccc2C(F)(F)F)C1 (stereo not drawn) | 3.09
Cn1nnnc1SC1CCCN(c2cccc(F)c2)C1=O (stereo not drawn) | 3.85
CCc1nc(CCNC(=O)Nc2cccc(C(=O)NC)c2C)cs1 | -11.2
Cc1cc(NC2CCc3nc(C)nn3C2)n2ncnc2n1 (stereo not drawn) | -6.29
CS(=O)(=O)NC1CCN(c2cccc(F)c2C#N)CC1 | -3.6
Cc1n[nH]c(C)c1NC(=O)Nc1cccnc1N1CCCC1 | -14
OCC(O)CSCc1nnc(-c2cccc(F)c2)o1 (stereo not drawn) | 15.4
COc1cccc(CNc2nc(C)cc(C)n2)c1OC | -6.44
N#CC(NC(=O)CS(=O)(=O)C1CCCC1)c1ccc(F)cc1F (stereo not drawn) | 3.56

Compound | cytotoxicity at 10 µM [%]
CC(C)(C)CC(=O)NCC(=O)Nc1ccn(Cc2ccncc2)n1 | 13.2
COCCN(Cc1ccccc1)Cc1csc(-c2ncccn2)n1 | 3.78
Cn1nccc1CNC(=O)NC1CCN(c2ncccc2Cl)C1 (stereo not drawn) | 4.37
Cc1nc2n(n1)CCN(S(=O)(=O)c1ccc(OC(F)(F)F)cc1)C2 | -5.86
Cc1c(F)cccc1S(=O)(=O)NCC(C)(C)CC(C)O (stereo not drawn) | -8.29
COC(=O)NC1(C(=O)Nc2ccc(-c3ncc[nH]3)cc2)CCCC1 | -14.4
Cc1cc(C(C)NC(=O)c2cnc3onc(C)c3c2)c(C)o1 (stereo not drawn) | 6.15
CC(C)COCCCNC(=O)NC(C)c1ccc(-n2cncn2)cc1 (stereo not drawn) | 2.42
Cc1cccc(CN(Cc2ccccn2)S(=O)(=O)N(C)C(C)C)c1 | -5.02
CCn1c(C2CCCN2Cc2noc(C(C)(C)C)n2)nc2ccccc21 (stereo not drawn) | 3.18
Cc1nnc(-c2cccc(C#N)c2)n1C1CCN(C(C)C)C1=O (stereo not drawn) | -2.4
COCCCNC(=O)CN(C)C(=O)CN(C)c1ccc(C#N)cn1 | -6.08
O=C(CCn1c(=O)oc2ccccc21)NCC(O)c1ccc(F)c(F)c1 (stereo not drawn) | -12.5
O=C(CCNS(=O)(=O)c1ccc2c(c1)CCCC2)NCc1ccoc1 | 5.86
CCc1ccccc1C(=O)N1CCN(S(C)(=O)=O)[C@@H](C)C1 | -8.72
Cc1n[nH]c(C2CN(C(=O)c3ccco3)CCO2)n1 (stereo not drawn) | -14.5
CCS(=O)(=O)N1C[C@H]2CN(CC3CC3)C(=O)[C@H]2C1 | 0.797
O=C(CCc1nc(-c2ccccc2)no1)N[C@H]1COC[C@@H]1N1CCCC1 | -1.83
COCc1cc(N2CCOCC2)n2nccc2n1 | -1.98
CC(=O)c1cnc(NCCc2csc(-c3cnccn3)n2)nc1C | 6.09
Cc1cnc(C)c(N2CC[C@H](N3CCOCC3)[C@H](CCCO)C2)n1 | 6.12
Cn1ncc(N2CCC(CNC(=O)[C@@H](N)c3ccccc3)CC2)cc1=O | 4.18
CN1CCN2CCN(Cc3cnc(NCc4ccccc4)nc3)CC2C1 (stereo not drawn) | -16.8

Compound | cytotoxicity at 10 µM [%]
Cc1c(C(C)N)cnn1-c1ccccn1 (stereo not drawn) | -3.86
c1csc(CN(Cc2ccsc2)CC2CCCO2)n1 (stereo not drawn) | -1.32
Cc1cc(C(=O)NC(C)c2nnn[nH]2)c2ccc(C)c(C)c2n1 (stereo not drawn) | -10.7
OCCNc1cc(N2CCN(Cc3ccccc3)C(CCO)C2)ncn1 (stereo not drawn) | 6.45
CCn1c(C)nnc1SCCNC(=O)c1sc(C(C)C)nc1C | -1.27
O=C(NCc1cccnc1N1CCc2ccccc2C1)c1cnc[nH]1 | 5.97
COCCN(C)CCN1CC2(CCN(C3CCCNC3)CC2)OC1=O (stereo not drawn) | 2.28
O=C(CCn1cnnc1)N1CCCC(c2ncc[nH]2)C1 (stereo not drawn) | -9.01
O=S(=O)(Cc1ccccc1F)NCCN1CCOCC1 | 24.8
COC(=O)C1CCN(C(=O)c2ccc(C)c(NS(C)(=O)=O)c2)CC1 | 3.98
Cc1nc(C)n(C2CCCN(C(=O)CCCc3ccccn3)C2)n1 (stereo not drawn) | -0.586
CN(Cc1ccncc1)C(=O)[C@H]1CSCN1C(=O)OC(C)(C)C | -9.65
CC(=O)N1CCC(C(=O)NCc2cc[nH]n2)(c2ccccc2)CC1 | -0.037
CC(=O)N(Cc1noc(C2CC2)n1)C1CCN(CC(=O)NC2CC2)C1 (stereo not drawn) | -3.67
COc1ccc(Cl)cc1NCC(=O)NCc1cccnc1OC | -10.3
CCNC(=O)NC(=O)CNC(C)(C)c1ccc2c(c1)OCO2 | -8.58
CCN1CC(C(=O)NCc2ccnc(-n3cccn3)c2)CC1=O (stereo not drawn) | -9.3
CCc1nc(CC(=O)N2CCn3c(CC)nnc3C2)cs1 | -11.4
CCN(CC1CCCO1)C(=O)Nc1cc(C)ccc1S(C)(=O)=O (stereo not drawn) | -12.5
CCC(O)CN1CCN(C(=O)c2cccc(CC#N)c2)CC1 (stereo not drawn) | -11.6
CCc1nnc(CN2CCN(CC(O)c3ccccc3)CC2)o1 (stereo not drawn) | -12.3
CC(C)c1noc(CCC(=O)NC2CCS(=O)(=O)C2)n1 (stereo not drawn) | -15.6
Cc1cnn(CC2CN(Cc3noc(C4CC4)n3)CCO2)c1 (stereo not drawn) | -11.4

Compound | cytotoxicity at 10 µM [%]
c1cnn(CC2CN(Cc3nc(C4CC4)no3)CCO2)c1 (stereo not drawn) | -27.6
CC(C(=O)NCc1ccc(N2CCCCCC2)nc1)S(C)(=O)=O (stereo not drawn) | -11.9
CSCc1ccc(CNC2CCCN(c3ccc(C)nn3)C2)o1 (stereo not drawn) | -13.2
COc1ccc(C(=O)N2CCC(Nc3cccnn3)CC2)cn1 | 4.07
Cc1cc(CN(C)C(=O)NC2CCN(S(C)(=O)=O)CC2)no1 | 3.25
CC(O)CN1CCN(C(=O)c2ccn(-c3cccc(Cl)c3)n2)CC1 (stereo not drawn) | -6.8
CC(NC(=O)N1CCN(CCc2ccccc2)CC1)c1nncn1C (stereo not drawn) | 0.0722
COc1ccccc1C(=O)N(C)Cc1ncc(C)c(OC)c1C | 5.37
Nc1cccnc1N1CCCCCC1 | 4.45
COc1ccc(CN2CCC(c3cc(O)nc(C)n3)C2)c(OC)c1 (stereo not drawn) | -5.77
Cc1nc2sccn2c1CN(CCCN(C)C)Cc1ccccn1 | 3.38
O=C(C1CCCO1)N1CCCn2c(nnc2Cn2ccnc2)C1 (stereo not drawn) | 15.7
Cc1ccc(-c2cnc3n2CCN(C)C32CCN(CC3CC3)CC2)cc1 | 11
CC(C)N1CCC2(CCCN(c3nccc(C(F)(F)F)n3)C2)CC1 | 10.9
O=C(O)c1c(-c2ccncc2)ncc2c1CCN(C1CCOC1)C2 (stereo not drawn) | 15
CC(C)c1nn(C)c(N(C)C)c1CNC1CCOc2c(F)cccc21 (stereo not drawn) | -1.99
CC(C)n1nc(Cn2cccn2)c2c1CN(C1CCOC1)C2 (stereo not drawn) | 6.95
O=S(=O)(c1cccs1)N1CCCn2cnc(CN3CCCC3)c2C1 | 1.14
O=C(NCCn1nc(C2CCNC2)c2cccnc21)c1ccccc1 (stereo not drawn) | -23.9
O=C1NC2(CCN(Cc3cccnc3)CC2)CC1c1cccnc1 (stereo not drawn) | 3.14
CCCN1C[C@@H]2CC[C@H]1CN(c1nnc(C(C)C)s1)C2 | -11.4
